Columns and labels:
NCI-H1975 [1] = experiment: Antiproliferative activity against human NCI-H1975 cells harboring EGFR L858R/T790M double mutant; format: functional, cell-based
In short: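 A431 was grown in EMEM with 10% FBS; HCC827 and NCI-H1975 were grown in RPMI-1640 with 10% FBS. Cell viability experiments were repeated at least three times.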

[2] = Intrinsic clearance in mouse liver microsomes; format: ADME, microsome; settings: read-out: CLH
[3] = Half life in rat hepatocytes; format: ADME, cell-based, Hepatocyte
[4] = Intrinsic clearance in human hepatocytes assessed per million cells; format: ADME, cell-based, Hepatocyte
[5] = MRT in Sprague-Dawley rat at 10 mg/kg, po administered via gavage by LC-MS/MS analysis; format: ADME, organism-based; settings: in vivo
In short: (§1)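 Male Sprague-Dawley rats (200-240 g) received 1 mg/kg by tail-vein injection in 2% DMSO, 20% PEG400 and 78% buffered saline, or 10 mg/kg by oral gavage in 0.5% methylcellulose. Orbital sinus blood was drawn into heparinized tubes at 2, 5, 15 and 30 min and at 1, 2, 4, 8, 12 and 24 h, then centrifuged. Plasma was measured by LC/MS/MS in SRM mode, with non-compartmental analysis.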

[6] = AUC (0 to 24 hrs) in Sprague-Dawley rat at 1 mg/kg, iv by LC-MS/MS analysis; format: ADME, organism-based; set-up: time < 24 hr, dose 1 mg/kg, route intravenous; settings: in vivo
[7] = Clearance in Sprague-Dawley rat at 1 mg/kg, iv after 24 hrs by LC-MS/MS analysis; format: ADME, organism-based; settings: in vivo; in short: as §1
[8] = MRT in Sprague-Dawley rat at 1 mg/kg, iv by LC-MS/MS analysis; format: ADME, organism-based; settings: in vivo; in short: as §1
NCI-H1975 [9] = experiment: In vivo anti tumor activity against human NCI-H1975 cells xenografted in nude C.B-17 SCID mouse model assessed as tumor volume at 10 mg/kg, ig for 18 days measured twice a week (reference value: 948.05 mm3); format: functional
NCI-H1975 [10] = experiment: In vivo anti tumor activity against human NCI-H1975 cells xenografted in nude C.B-17 SCID mouse model assessed as tumor volume at 20 mg/kg, ig for 18 days measured twice a week (reference value: 948.05 mm3); format: functional
NCI-H1975 [11] = experiment: In vivo anti tumor activity against human NCI-H1975 cells xenografted in nude C.B-17 SCID mouse model assessed as tumor growth inhibition at 20 mg/kg, ig for 18 days measured twice a week relative to control; format: functional; settings: NCI-H1975, po, 432 h, read-out: TGI
In short: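 H1975 s.c. xenografts (5 × 10^6 cells) were grown in C.B-17 SCID mice and randomized at 100-150 mm3 (n = 9). Mice were dosed intragastrically once daily for 18 days against a PBS control. TGI% = (TWcontrol − TWtreatment)/TWcontrol × 100, where TW is the mean tumor weight on day 18.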

Mus musculus = experiment: Toxicity in nude C.B-17 SCID mouse model xenografted with human NCI-H1975 cells assessed as mortality at 5 to 20 mg/kg, ig for 18 days; format: organism-based; settings: in vivo, po, 432 h
In short: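 H1975 xenografts were set up by subcutaneous inoculation of 5 × 10^6 cells into C.B-17 SCID mice. At a mean tumor volume of 100-150 mm3, mice were randomized into groups of n = 9. They were dosed intragastrically once daily for 18 days at 5, 10 or 20 mg/kg, given as 0.1 mL/10 g body weight. The control group received PBS, and tumors were caliper-measured twice weekly.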

[12] = molecular target: Tyrosine-protein kinase ABL1 (Homo sapiens) (UniProt P00519); experiment: Inhibition of ABL1 (unknown origin) at 1 uM relative to control
[13] = molecular target: Tyrosine-protein kinase Blk (Homo sapiens) (UniProt P51451); experiment: Inhibition of BLK (unknown origin) at 1 uM relative to control
[14] = molecular target: Tyrosine-protein kinase BTK (Homo sapiens) (UniProt Q06187); experiment: Inhibition of BTK (unknown origin) at 1 uM relative to control
[15] = molecular target: CDK2/Cyclin A2 (Homo sapiens) (UniProt P24941+P20248); experiment: Inhibition of CDK2/cyclin A (unknown origin) at 1 uM relative to control; format: protein-complex assay
[16] = molecular target: Casein kinase I isoform epsilon (Homo sapiens) (UniProt P49674); experiment: Inhibition of CSNK1E (unknown origin) at 1 uM relative to control
[17] = molecular target: Ephrin type-B receptor 2 (Homo sapiens) (UniProt P29323); experiment: Inhibition of EPHB2 (unknown origin) at 1 uM relative to control
Sequence of Ephrin type-B receptor 2 (Homo sapiens) (P29323 whole entry): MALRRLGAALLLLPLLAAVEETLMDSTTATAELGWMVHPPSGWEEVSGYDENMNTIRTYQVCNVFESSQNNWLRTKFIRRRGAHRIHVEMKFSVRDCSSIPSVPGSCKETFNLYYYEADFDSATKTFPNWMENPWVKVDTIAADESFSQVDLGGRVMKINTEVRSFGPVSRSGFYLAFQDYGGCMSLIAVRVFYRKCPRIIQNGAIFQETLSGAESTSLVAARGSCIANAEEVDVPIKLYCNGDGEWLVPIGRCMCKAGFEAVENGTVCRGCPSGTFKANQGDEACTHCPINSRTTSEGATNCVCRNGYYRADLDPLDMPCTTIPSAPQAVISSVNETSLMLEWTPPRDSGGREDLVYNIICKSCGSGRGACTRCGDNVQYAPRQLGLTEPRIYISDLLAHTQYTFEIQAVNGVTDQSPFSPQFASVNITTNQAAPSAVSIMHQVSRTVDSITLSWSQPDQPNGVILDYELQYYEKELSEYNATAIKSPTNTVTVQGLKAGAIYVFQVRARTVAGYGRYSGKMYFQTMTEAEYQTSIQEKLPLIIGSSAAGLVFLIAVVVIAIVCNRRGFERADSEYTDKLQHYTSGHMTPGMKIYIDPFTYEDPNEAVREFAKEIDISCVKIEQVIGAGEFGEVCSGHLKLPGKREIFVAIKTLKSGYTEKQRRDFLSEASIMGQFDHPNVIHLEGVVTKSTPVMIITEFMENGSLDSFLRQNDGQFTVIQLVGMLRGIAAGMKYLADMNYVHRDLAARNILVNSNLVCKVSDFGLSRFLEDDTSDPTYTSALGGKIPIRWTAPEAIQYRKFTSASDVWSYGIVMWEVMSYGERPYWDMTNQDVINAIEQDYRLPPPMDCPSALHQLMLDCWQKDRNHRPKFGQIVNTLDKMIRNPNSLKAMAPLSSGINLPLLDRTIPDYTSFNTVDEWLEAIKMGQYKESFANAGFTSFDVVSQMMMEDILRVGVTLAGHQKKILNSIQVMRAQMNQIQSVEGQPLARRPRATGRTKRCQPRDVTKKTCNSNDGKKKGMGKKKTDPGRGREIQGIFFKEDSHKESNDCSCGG

[18] = molecular target: Receptor tyrosine-protein kinase erbB-4 (Homo sapiens) (UniProt Q15303); experiment: Inhibition of ERBB4 (HER4) (unknown origin) at 1 uM relative to control
[19] = molecular target: Glycogen synthase kinase-3 beta (Homo sapiens) (UniProt P49841); experiment: Inhibition of GSK3B (unknown origin) at 1 uM relative to control
Sequence of Glycogen synthase kinase-3 beta (Homo sapiens) (P49841 whole entry, looked up): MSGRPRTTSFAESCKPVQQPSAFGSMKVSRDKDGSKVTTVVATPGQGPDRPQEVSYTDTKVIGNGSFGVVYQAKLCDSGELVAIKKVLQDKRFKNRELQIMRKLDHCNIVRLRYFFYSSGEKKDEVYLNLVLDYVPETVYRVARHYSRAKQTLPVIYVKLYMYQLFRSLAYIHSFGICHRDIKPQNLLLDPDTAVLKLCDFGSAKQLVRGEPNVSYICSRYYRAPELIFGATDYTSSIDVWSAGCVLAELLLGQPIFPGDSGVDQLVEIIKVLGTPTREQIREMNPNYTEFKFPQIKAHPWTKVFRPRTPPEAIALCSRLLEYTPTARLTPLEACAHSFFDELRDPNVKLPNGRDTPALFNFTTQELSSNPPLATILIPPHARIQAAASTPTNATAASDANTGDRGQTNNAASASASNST

[20] = molecular target: Tyrosine-protein kinase ITK/TSK (Homo sapiens) (UniProt Q08881); experiment: Inhibition of ITK (unknown origin) at 1 uM relative to control
[21] = molecular target: Tyrosine-protein kinase JAK2 (Homo sapiens) (UniProt O60674); experiment: Inhibition of JAK2 (unknown origin) at 1 uM relative to control
Sequence of Tyrosine-protein kinase JAK2 (Homo sapiens) (O60674 whole entry): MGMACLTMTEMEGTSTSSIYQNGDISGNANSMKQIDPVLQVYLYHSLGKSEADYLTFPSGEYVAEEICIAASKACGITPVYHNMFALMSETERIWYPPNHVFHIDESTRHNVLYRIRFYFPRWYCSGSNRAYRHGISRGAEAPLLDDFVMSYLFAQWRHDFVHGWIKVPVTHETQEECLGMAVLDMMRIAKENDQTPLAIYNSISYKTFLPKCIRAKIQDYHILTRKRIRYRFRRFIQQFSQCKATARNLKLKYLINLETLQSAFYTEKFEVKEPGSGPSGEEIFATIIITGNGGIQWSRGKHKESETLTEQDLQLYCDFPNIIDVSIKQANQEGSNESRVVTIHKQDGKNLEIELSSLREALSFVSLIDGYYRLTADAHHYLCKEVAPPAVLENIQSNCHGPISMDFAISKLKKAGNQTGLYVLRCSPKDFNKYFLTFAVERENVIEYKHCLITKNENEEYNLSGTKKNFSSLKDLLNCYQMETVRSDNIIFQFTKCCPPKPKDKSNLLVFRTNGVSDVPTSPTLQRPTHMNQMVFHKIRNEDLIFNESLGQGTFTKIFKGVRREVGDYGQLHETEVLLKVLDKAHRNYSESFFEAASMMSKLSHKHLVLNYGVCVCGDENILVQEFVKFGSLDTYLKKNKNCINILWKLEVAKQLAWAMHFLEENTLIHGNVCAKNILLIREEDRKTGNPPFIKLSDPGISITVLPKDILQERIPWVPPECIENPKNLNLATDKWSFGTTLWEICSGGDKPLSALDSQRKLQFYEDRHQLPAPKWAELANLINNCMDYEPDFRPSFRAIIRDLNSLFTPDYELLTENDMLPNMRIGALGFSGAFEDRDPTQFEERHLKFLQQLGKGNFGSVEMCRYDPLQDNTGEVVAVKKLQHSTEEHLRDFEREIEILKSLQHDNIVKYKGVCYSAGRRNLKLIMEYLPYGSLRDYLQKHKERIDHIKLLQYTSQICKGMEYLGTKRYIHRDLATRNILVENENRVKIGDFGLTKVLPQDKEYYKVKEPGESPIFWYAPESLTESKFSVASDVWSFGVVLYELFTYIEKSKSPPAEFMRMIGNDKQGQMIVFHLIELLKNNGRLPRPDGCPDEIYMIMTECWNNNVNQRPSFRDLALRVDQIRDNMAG

[22] = molecular target: Tyrosine-protein kinase JAK3 (Homo sapiens) (UniProt P52333); experiment: Inhibition of JAK3 (unknown origin) at 1 uM relative to control
[23] = molecular target: Mitogen-activated protein kinase 1 (Homo sapiens) (UniProt P28482); experiment: Inhibition of MAPK1 (unknown origin) at 1 uM relative to control
Sequence of Mitogen-activated protein kinase 1 (Homo sapiens) (P28482 whole entry): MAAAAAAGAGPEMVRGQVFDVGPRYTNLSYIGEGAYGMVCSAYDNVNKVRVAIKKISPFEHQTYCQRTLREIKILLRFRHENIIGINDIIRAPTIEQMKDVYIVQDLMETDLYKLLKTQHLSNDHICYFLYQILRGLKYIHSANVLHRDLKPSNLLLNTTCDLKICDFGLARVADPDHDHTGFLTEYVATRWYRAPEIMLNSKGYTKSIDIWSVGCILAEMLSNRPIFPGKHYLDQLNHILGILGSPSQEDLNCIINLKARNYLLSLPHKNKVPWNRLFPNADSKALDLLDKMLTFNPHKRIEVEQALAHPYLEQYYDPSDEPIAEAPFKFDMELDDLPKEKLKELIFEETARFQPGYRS

[24] = molecular target: cAMP-dependent protein kinase catalytic subunit alpha (Homo sapiens) (UniProt P17612); experiment: Inhibition of PRKACA (unknown origin) at 1 uM relative to control
[25] = molecular target: Protein kinase C alpha type (Homo sapiens) (UniProt P17252); experiment: Inhibition of PRKCA (unknown origin) at 1 uM relative to control
[26] = molecular target: Focal adhesion kinase 1 (Homo sapiens) (UniProt Q05397); experiment: Inhibition of PTK2 (unknown origin) at 1 uM relative to control
Sequence of Focal adhesion kinase 1 (Homo sapiens) (Q05397 2-1052 limits assumed): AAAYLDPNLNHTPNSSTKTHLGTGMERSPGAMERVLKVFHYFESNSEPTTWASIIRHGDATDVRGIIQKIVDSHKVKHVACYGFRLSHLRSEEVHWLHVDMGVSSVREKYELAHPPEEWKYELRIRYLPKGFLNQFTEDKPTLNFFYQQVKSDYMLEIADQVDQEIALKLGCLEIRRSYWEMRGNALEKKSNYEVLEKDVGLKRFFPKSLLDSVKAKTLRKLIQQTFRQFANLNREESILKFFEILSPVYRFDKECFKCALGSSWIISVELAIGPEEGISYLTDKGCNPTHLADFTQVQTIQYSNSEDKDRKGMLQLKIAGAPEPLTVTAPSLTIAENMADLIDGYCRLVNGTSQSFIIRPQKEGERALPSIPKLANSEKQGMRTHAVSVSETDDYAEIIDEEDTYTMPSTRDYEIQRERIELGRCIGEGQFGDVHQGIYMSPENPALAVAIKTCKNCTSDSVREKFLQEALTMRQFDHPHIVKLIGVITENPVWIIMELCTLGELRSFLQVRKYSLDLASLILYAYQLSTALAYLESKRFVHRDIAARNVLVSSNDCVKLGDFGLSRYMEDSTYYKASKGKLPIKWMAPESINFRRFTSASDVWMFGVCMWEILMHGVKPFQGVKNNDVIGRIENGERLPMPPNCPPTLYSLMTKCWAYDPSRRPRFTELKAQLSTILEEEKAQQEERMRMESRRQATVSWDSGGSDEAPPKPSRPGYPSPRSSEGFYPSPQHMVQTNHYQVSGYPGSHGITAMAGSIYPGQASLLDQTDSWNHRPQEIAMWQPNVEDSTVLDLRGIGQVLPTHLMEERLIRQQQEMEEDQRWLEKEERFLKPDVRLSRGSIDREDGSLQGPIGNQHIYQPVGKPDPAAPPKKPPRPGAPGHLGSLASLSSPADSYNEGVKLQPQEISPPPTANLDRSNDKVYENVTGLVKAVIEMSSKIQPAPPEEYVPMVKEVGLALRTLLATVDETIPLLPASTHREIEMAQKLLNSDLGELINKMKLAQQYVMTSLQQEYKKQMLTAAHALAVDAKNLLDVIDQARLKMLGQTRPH

[27] = molecular target: Protein-tyrosine kinase 6 (Homo sapiens) (UniProt Q13882); experiment: Inhibition of PTK6 (unknown origin) at 1 uM relative to control
[28] = molecular target: Proto-oncogene tyrosine-protein kinase Src (Homo sapiens) (UniProt P12931); experiment: Inhibition of SRC (unknown origin) at 1 uM relative to control
Homo sapiens = organism: Homo sapiens; experiment: Inhibition of 746 to 750 truncated EGFR (unknown origin) at 1 uM relative to control
[29] = molecular target: Tyrosine-protein kinase Tec (Homo sapiens) (UniProt P42680); experiment: Inhibition of TEC (unknown origin) at 1 uM relative to control
[30] = molecular target: Activated CDC42 kinase 1 (Homo sapiens) (UniProt Q07912); experiment: Inhibition of TNK2 (unknown origin) at 1 uM relative to control
Sequence of Activated CDC42 kinase 1 (Homo sapiens) (Q07912 whole entry, looked up): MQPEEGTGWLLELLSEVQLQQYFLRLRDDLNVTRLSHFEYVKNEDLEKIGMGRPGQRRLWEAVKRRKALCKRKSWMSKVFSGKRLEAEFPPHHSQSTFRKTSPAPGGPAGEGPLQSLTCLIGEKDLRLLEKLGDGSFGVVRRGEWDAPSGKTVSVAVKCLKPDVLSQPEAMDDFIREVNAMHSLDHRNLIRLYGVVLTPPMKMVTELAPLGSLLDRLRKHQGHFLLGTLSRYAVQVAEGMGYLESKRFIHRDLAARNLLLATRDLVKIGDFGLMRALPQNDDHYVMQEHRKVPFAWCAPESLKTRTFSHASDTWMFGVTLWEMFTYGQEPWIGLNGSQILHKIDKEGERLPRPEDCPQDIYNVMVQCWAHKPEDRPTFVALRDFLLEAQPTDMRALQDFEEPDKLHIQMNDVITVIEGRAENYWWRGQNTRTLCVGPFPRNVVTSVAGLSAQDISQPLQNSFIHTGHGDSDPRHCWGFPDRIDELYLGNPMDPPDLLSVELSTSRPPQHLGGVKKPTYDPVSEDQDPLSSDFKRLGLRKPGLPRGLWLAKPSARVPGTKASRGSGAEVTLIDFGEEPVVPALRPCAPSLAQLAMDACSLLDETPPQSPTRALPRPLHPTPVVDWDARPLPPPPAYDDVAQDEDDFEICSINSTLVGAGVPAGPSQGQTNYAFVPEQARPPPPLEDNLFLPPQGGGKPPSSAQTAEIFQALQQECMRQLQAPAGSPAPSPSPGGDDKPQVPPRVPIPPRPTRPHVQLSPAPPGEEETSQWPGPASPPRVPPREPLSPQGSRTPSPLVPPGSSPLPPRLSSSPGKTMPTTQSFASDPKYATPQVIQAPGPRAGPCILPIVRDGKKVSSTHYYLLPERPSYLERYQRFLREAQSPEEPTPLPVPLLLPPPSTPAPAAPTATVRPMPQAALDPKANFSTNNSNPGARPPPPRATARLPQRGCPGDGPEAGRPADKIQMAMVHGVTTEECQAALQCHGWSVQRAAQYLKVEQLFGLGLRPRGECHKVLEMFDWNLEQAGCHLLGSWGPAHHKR

With `C=CC(=O)Nc1cc(Nc2nccc(-c3cn4c5c(cccc35)CCC4)n2)c(OC)cc1N(C)CCN(C)C` the IC50 (NCI-H1975 [1]) was 103 nM, the CLint scaled [2] was 457 mL/min/kg and the half-life [3] was 0.55 h. For the same compound, the CLH [4] was 5 µL/min/10^6 cells, the MRT [5] was 5.7 h and the AUC(0-t) at 24 h [6] was 190 ng·h/mL. For the same compound, the clearance [7] was 86.2 mL/min/kg, the MRT [8] was 4.7 h and the Activity (NCI-H1975 [9]) was 239.33 mm3. For the same compound, the Activity (NCI-H1975 [10]) was 113.52 mm3, the inhibition in vivo at 20 mg/kg (NCI-H1975 [11]) was 96.3% and the Activity (Mus musculus) was “Non-Toxic”. For the same compound, the inhibition [12] was -2%, the inhibition [13] was 85% and the inhibition [14] was 48%. For the same compound, the inhibition [15] was 7%, the inhibition [16] was 3% and the inhibition [17] was 6%. It also gave an inhibition [18] of 78%, an inhibition [19] of 7% and an inhibition [20] of 66%. The inhibition [21] was -6%, the inhibition [22] was 89% and the inhibition [23] was -3%. The inhibition [24] was 2%, the inhibition [25] was 1% and the inhibition [26] was 73%. The inhibition [27] was 83%, the inhibition [28] was 16% and the inhibition (Homo sapiens) was 110%. The inhibition [29] was 52% and the inhibition [30] was 75%.

From ChEMBL document CHEMBL4052618, “Design, synthesis, SAR discussion, in vitro and in vivo evaluation of novel selective EGFR modulator to inhibit L858R/T790M double mutants” (Eur J Med Chem, 2017)
